Test results: PMC3966479 (Science (New York, N.Y.), 2013)

Tests used:
THP1 macrophages = assay: In vitro phagocytosis of opsonized nanobeads by THP1 macrophages; type: cell-based, human; details: THP1, DMSO solvent
Summary of the method: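 Fluorescent 100-nm streptavidin-coated polystyrene beads, opsonized with antistreptavidin antibody, with or without attached hCD47, given to THP1 cells in vitro. Phagocytosis scored at 45 min. Cultures fixed without permeabilization, and non-ingested beads immunostained with a secondary antibody against the antistreptavidin opsonin. Data as means ± SEM.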

macrophages / phagocytes = assay: Circulation of nanobeads in NSG mice; type: in vivo, mouse (NSG); details: opsonized nanobeads, i.v.
[1] = Organ localization of nanobeads by whole-body NIRF imaging; type: in vivo, mouse (NSG); details: NIRF beads

O=S(=O)(O)c1ccc2cc(N=Nc3cc(S(=O)(=O)O)c4cccnc4c3O)ccc2c1 [NSC-87877]
reversal of hCD47 inhibition of uptake (THP1 macrophages; SHP1 inhibition, hCD47 beads): blocks the inhibition of uptake by hCD47

Cc1ccc2c(c1)C(=O)C1(O)CCN(c3ccccc3)C1=N2 (stereo not shown) [blebbistatin]
inhibition of uptake by 50 µM compound (THP1 macrophages; 50 µM, inhibition of myosin-IIA): inhibited

B1: mCD47: recombinant mouse CD47 (protein, UniProt Q61735 19-303, looked up)
Leukocyte surface antigen CD47: QLLFSNVNSIEFTSCNETVVIPCIVRNVEAQSTEEMFVKWKLNKSYIFIYDGNKNSTTTDQNFTSAKISVSDLINGIASLKMDKRDAMVGNYTCEVTELSREGKTVIELKNRTVSWFSPNEKILIVIFPILAILLFWGKFGILTLKYKSSHTNKRIILLLVAGLVLTVIVVVGAILLIPGEKPVKNASGLGLIVISTGILILLQYNVFMTAFGMTSFTIAILITQVLGYVLALVGLCLCIMACEPVHGPLLISGLGIIALAELLGLVYMKFVASNQRTIQPPRNR
effect on circulation / clearance of nanobeads (macrophages / phagocytes): enhanced persistence in circulation
splenic / organ localization of nanobeads [1]: moderate but suppressed splenic localization
